Experimental data of several laboratories.
Each line is one published result; the experiments were not run side by side.
Cell line: HEK293
Read-out: cell growth or viability

| Structure (SMILES) | test | setting | measurement | value |
| --- | --- | --- | --- | --- |
| Cc1c2ccncc2c(C)c2c1[nH]c1ccc(OCCN(C)C)cc12 | MTS | – | IC50 | 3.16 µM |
| CC/C(=C(\c1ccccc1)c1ccc(OCCN(C)C)cc1)c1ccccc1 | resazurin | 20 h | CC50 | 9 µg/mL |
| CO[C@H]1C[C@@H](C[C@H](C)[C@H]2CC(=O)[C@@H](C)/C=C(\C)[C@H](O)[C@H](OC)C(=O)[C@@H](C)C[C@@H](C)/C=C/C=C/C=C(\C)[C@H](OC)C[C@H]3CC[C@H](C)[C@](O)(O3)C(=O)C(=O)N3CCCC[C@@H]3C(=O)O2)CC[C@@H]1OCCO (racemic) | MTT | 24 h | CC50 | 63.7 µM |
| CC(C)(O)c1coc(S(=O)(=O)NC(=O)Nc2c3c(cc4c2CCC4)CCC3)c1 | MTT | 10 µM, 4 h | viability | 95.2% |
| CCn1cc(C(=O)NCCNCCO)c(=O)c2cc(OC)c(OCc3cc(F)cc(F)c3)cc21 | resazurin | 20 h | CC50 | > 32 µg/mL |
| O=P(O)(O)c1cc2c(O)c(c1)Cc1cc(P(=O)(O)O)cc(c1O)Cc1cc(P(=O)(O)O)cc(c1O)Cc1cc(P(=O)(O)O)cc(c1O)Cc1cc(P(=O)(O)O)cc(c1O)Cc1cc(P(=O)(O)O)cc(c1O)Cc1cc(P(=O)(O)O)cc(c1O)Cc1cc(P(=O)(O)O)cc(c1O)C2 | MTT | 24 h | CC50 | 608 µM |
| Cc1ccc2oc(-c3cc(NC(=O)Cc4ccccc4)ccc3Cl)nc2c1 | MTT | 24 h | CC50 | > 400 µM |
| CC1c2cc(c(O)cc2O)C(C)c2cc(c(O)cc2O)C(C)c2cc(c(O)cc2O)C(C)c2cc1c(O)cc2O (stereo not drawn) | ATP luminescence | 24 h | CC50 | 21.2 µM |
| C[C@@H](c1cc(Cl)cc(Cl)c1)N(C)c1ncc2c(N)nc(N)nc2n1 | MTT | 24 h | CC50 | 31.2 µM |
